Test results from ChEMBL document CHEMBL1240313, “A clinical drug library screen identifies astemizole as an antimalarial agent” (Nat Chem Biol, 2006).
Active and inactive are the calls of the source. The rule behind the calls is not given here.

Legend:
Heme [1] = experiment: Inhibition of heme crystallization after 16 hrs
Method in brief: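 Heme crystal extension was seeded with 2.5 nmol heme crystal and run with 50 µM heme in 0.1 M ammonium acetate, pH 4.8, at 37°C for 16 h. Crystal extension was quantified by the differential solubility of free versus crystalline heme in 0.15 M sodium bicarbonate. IC50 came from a four-parameter logistic fit and is given as mean ± s.e.m. of triplicate experiments.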

Heme [2] = experiment: Displacement of [3H]astemizole from free heme crystal at 15 uM after 16 hrs by scintillation counting
Method in brief: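 [3H]-astemizole (27 Ci/mmol) was incubated in triplicate with a 5 nmol heme crystal seed and 50 µM heme in 0.1 M ammonium acetate, pH 4.8, for 16 h at 37°C. Crystal was pelleted, sonicated, and spun through 1.7 M sucrose at 200,000 × g. The pellet was decrystallized in 50 mM NaOH/2% SDS and counted by scintillation.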

Heme [3] = experiment: Inhibition of heme crystallization at 7.5 uM after 24 hrs at pH 5.2 - 5.6
Plasmodium falciparum [4] = experiment: Antiplasmodial activity against Plasmodium falciparum infected in erythrocytes assessed as stabilization of free heme at 0.05 uCi after 16 hrs by scintillation counting; type: functional, organism-based; conditions: tested as the 3H-labelled form
Plasmodium falciparum [5] = experiment: Antimalarial activity against Plasmodium falciparum Dd2 assessed as inhibition of parasite growth after 48 to 96 hrs by [3H]hypoxanthine incorporation assay; type: functional, organism-based
Method in brief: (§1)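 Synchronized ring-stage parasites in RPMI 1640 with 10% human serum, 0.2% parasitemia and 2-4% hematocrit, were exposed to drug for 48 or 96 h with [3H]-hypoxanthine. Growth was read as radioactive incorporation. IC50 came from a four-parameter logistic fit and is given as mean ± s.e.m. of triplicate experiments.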

Plasmodium falciparum [6] = experiment: Antimalarial activity against Plasmodium falciparum ItG assessed as inhibition of parasite growth after 48 to 96 hrs by [3H]hypoxanthine incorporation assay; type: functional, organism-based; method in brief: as §1
Plasmodium falciparum [7] = experiment: Antimalarial activity against Plasmodium falciparum 3D7 assessed as inhibition of parasite growth after 48 to 96 hrs by [3H]hypoxanthine incorporation assay; type: functional, organism-based; method in brief: as §1
Plasmodium vinckei [8] = experiment: Antimalarial activity against chloroquine-sensitive Plasmodium vinckei infected in mice (Mus musculus) assessed as reduction in parasitemia at 30 mg/m'2, intraperitoneally […]; type: functional
Plasmodium yoelii [9] = experiment: Antimalarial activity against chloroquine-sensitive Plasmodium yoelii 17X infected in mice (Mus musculus) assessed as reduction in parasitaemia at 15 mg/m'2, […] administered 2 hrs post infection […]; type: functional
Plasmodium yoelii [10] = experiment: Antimalarial activity against chloroquine-sensitive Plasmodium yoelii 17X infected in mice (Mus musculus) assessed as complete cure from parasite infection at 300 mg/m'2, perorally daily for 4 days administered 2 hrs post infection measured on day 4; type: functional, organism-based
Method in brief: (§2)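 P. yoelii 17X lethal strain was used in male C57/BL6 mice (5-6 weeks, 25 ± 2 g), assessed by the 4-d suppression test. Drug or an equal volume of vehicle was given intraperitoneally or per os. Parasitemia is reported as mean ± s.e.m. Cure meant survival to day 30 with cleared parasitemia and no recrudescence over a further 30 days. Two-tailed t-test was used.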

Plasmodium vinckei [11] = experiment: Antimalarial activity against chloroquine-sensitive Plasmodium vinckei infected in mice (Mus musculus) assessed as complete cure from parasite infection at 300 mg/m'2, perorally qd for 4 days administered 2 hrs post infection measured on day 4; type: functional
Method in brief: (§3)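 Male C57/BL6 mice (5-6 weeks, 25 ± 2 g) were infected with the P. vinckei Rhodain strain and assessed by the 4-d parasite suppression test. Astemizole tartrate or acetate, or an equal volume of vehicle, was given intraperitoneally or per os. Parasitemia is reported as mean ± s.e.m. Cure meant survival to 30 days post infection with parasitemia cleared and no recrudescence over the next 30 days. Two-tailed Student's t-test was used.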

Plasmodium vinckei [12] = experiment: Antimalarial activity against chloroquine-sensitive Plasmodium vinckei infected in mice (Mus musculus) assessed as complete cure from parasite infection at 30 mg/m'2, intraperitoneally qd for 4 days administered 2 hrs post infection measured on day 5; type: functional; method in brief: as §3
Plasmodium yoelii [13] = experiment: Antimalarial activity against chloroquine-sensitive Plasmodium yoelii 17X infected in mice (Mus musculus) assessed as complete cure from parasite infection at 15 mg/m'2, intraperitoneal daily for 4 days administered 2 hrs post infection measured on day 5; type: functional, organism-based; method in brief: as §2
Plasma = experiment: Metabolic stability in human plasma assessed as desmethylastemizole half life; type: ADME, cell-free
[14] = Oral bioavailability in human; type: ADME, organism-based; conditions: in vivo, read-out: Activity
Plasmodium vinckei [15] = experiment: Antimalarial activity against chloroquine-sensitive Plasmodium vinckei infected in mice (Mus musculus) assessed as reduction in parasitemia at 15 mg/m'2, intraperitoneally […]; type: functional
Plasmodium vinckei [16] = experiment: Antimalarial activity against chloroquine-sensitive Plasmodium vinckei infected in mice (Mus musculus) assessed as complete cure from parasite infection at 15 mg/m'2, intraperitoneally qd for 4 days administered 2 hrs post infection measured on day 5; type: functional; method in brief: as §3
[17] = Drug level in chloroquine-sensitive Plasmodium falciparum 3D7 culture at 1.5 uCi after 20 hrs; type: ADME; conditions: plasmodium falciparum 3d7, 20 h
[18] = Drug level in chloroquine-sensitive Plasmodium falciparum Dd2 culture at 1.5 uCi after 20 hrs; type: ADME; conditions: plasmodium falciparum dd2, 20 h
[19] = Drug level in Plasmodium falciparum 3D7 infected erythrocyte lysate at 1.5 uCi after 20 hrs; type: ADME, cell-based
[20] = Drug level in Plasmodium falciparum Dd2 infected erythrocyte lysate at 1.5 uCi after 20 hrs; type: ADME, cell-based
[21] = Drug level in chloroquine-sensitive Plasmodium falciparum 3D7 lysate at 1.5 uCi after 20 hrs; type: ADME; conditions: plasmodium falciparum 3d7, 20 h
[22] = Drug level in chloroquine-resistant Plasmodium falciparum Dd2 lysate at 1.5 uCi after 20 hrs; type: ADME; conditions: plasmodium falciparum dd2, 20 h
Method in brief: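 Duplicate 12 mL ring-synchronized cultures (RPMI 1640, 10% human serum; 5% parasitemia) incubated 20 h with 1.5 µCi tritiated drug. Trophozoite-stage erythrocytes harvested and washed once. Hemozoin released by hypotonic lysis, then pelleted through 1.7 M sucrose/50 mM Tris-HCl pH 8.0 at 200,000 × g for 15 min. Pellet decrystallized in 50 mM NaOH, 2% SDS; radioactivity read by scintillation counting.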

[23] = Drug level in hemozoin of Plasmodium falciparum 3D7 at 1.5 uCi after 20 hrs; type: ADME; conditions: plasmodium falciparum 3d7, 20 h
Method in brief: (§4)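 Duplicate 12 mL ring-stage cultures at 5% parasitemia were incubated with 1.5 µCi [3H]-astemizole for 20 h. Erythrocytes were harvested at the trophozoite stage and washed. Hemozoin was extracted by hypotonic lysis and purified by sucrose-cushion ultracentrifugation, then decrystallized in NaOH/SDS and counted by scintillation.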

[24] = Drug level in hemozoin of Plasmodium falciparum Dd2 at 1.5 uCi after 20 hrs; type: ADME; conditions: plasmodium falciparum dd2, 20 h; method in brief: as §4

C=C[C@H]1CN2CC[C@H]1C[C@@H]2[C@@H](O)c1ccnc2ccc(OC)cc12
inhibition (Heme [1]): Active | Activity (Heme [2]): Active

C=C[C@H]1CN2CC[C@H]1C[C@H]2[C@H](O)c1ccnc2ccc(OC)cc12
inhibition (Heme [1]): inactive | Activity (Heme [2]): inactive

CC1(C)S[C@@H]2[C@H](NC(=O)[C@H](N)c3ccccc3)C(=O)N2[C@H]1C(=O)O
inhibition (Heme [1]): inactive | Activity (Heme [2]): inactive

CCN(CC)CCCC(C)Nc1c2ccc(Cl)cc2nc2ccc(OC)cc12 (stereo unspecified)
inhibition (Heme [1]): Active | Activity (Heme [2]): Active

CCN(CC)CCCC(C)Nc1ccnc2cc(Cl)ccc12 (stereo unspecified)
inhibition (Heme [3]; tested as the 3H-labelled form): Active | Activity (Plasmodium falciparum [4]): Active | Activity (Heme [2]; tested as the 3H-labelled form): inactive

COc1ccc(CCN(C)CCCC(C#N)(c2ccc(OC)c(OC)c2)C(C)C)cc1OC (stereo unspecified)
inhibition (Heme [1]): inactive | Activity (Heme [2]): inactive

C[C@@H]1CC[C@H]2[C@@H](C)C(=O)O[C@@H]3O[C@@]4(C)CC[C@@H]1[C@]32OO4
inhibition (Heme [1]): inactive | Activity (Heme [2]): inactive

OC(c1cc(C(F)(F)F)nc2c(C(F)(F)F)cccc12)C1CCCCN1 (stereo unspecified)
inhibition (Heme [1]): inactive | Activity (Heme [2]): inactive

COc1ccc(CCN2CCC(Nc3nc4ccccc4n3Cc3ccc(F)cc3)CC2)cc1 [ASTEMIZOLE]
IC50 (Plasmodium falciparum [5]): 0.457 µM | IC50 (Plasmodium falciparum [6]): 0.734 µM | IC50 (Heme [1]): 12.3 µM | inhibition (Heme [3]): Active | IC50 (Plasmodium falciparum [7]): 0.227 µM | Activity (Plasmodium falciparum [4]): Active | inhibition (INH) (Plasmodium vinckei [8]): 80% | inhibition (INH) (Plasmodium yoelii [9]): 44% | Activity (Plasmodium yoelii [10]): Active | Activity (Plasmodium vinckei [11]): Active | Activity (Plasmodium vinckei [12]): inactive | Activity (Plasmodium yoelii [13]): inactive

Oc1ccc(CCN2CCC(Nc3nc4ccccc4n3Cc3ccc(F)cc3)CC2)cc1 [DESMETHEYLASTEMIZOLE]
IC50 (Plasmodium falciparum [5]): 0.106 µM | IC50 (Plasmodium falciparum [6]): 0.0568 µM | t1/2 (Plasma): 170 h | IC50 (Heme [1]): 8.13 µM | IC50 (Plasmodium falciparum [7]): 0.117 µM | bioavailability [14]: 95% | inhibition (INH) (Plasmodium vinckei [15]): <=81% | inhibition (INH) (Plasmodium yoelii [9]): 40% | Activity (Plasmodium vinckei [16]): inactive | Activity (Plasmodium yoelii [13]): inactive

Fc1ccc(Cn2c(NC3CCNCC3)nc3ccccc32)cc1 [TECASTEMIZOLE]
IC50 (Plasmodium falciparum [5]): 3.59 µM | IC50 (Plasmodium falciparum [6]): 2.23 µM | IC50 (Plasmodium falciparum [7]): 4.48 µM

[3H]C([3H])([3H])Oc1ccc(CCN2CCC(Nc3nc4ccccc4n3Cc3ccc(F)cc3)CC2)cc1 [[3H]-ASTEMIZOLE]
Drug uptake [17]: 20.9 cpm/uL | Drug uptake [18]: 17.9 cpm/uL | Drug uptake [19]: 179 cpm/uL | Drug uptake [20]: 144 cpm/uL | Drug uptake [21]: 2105 cpm/uL | Drug uptake [22]: 2598 cpm/uL | Drug uptake [23]: 19656 cpm/uL | Drug uptake [24]: 21389 cpm/uL

[3H]c1nc2c([3H])c(Cl)c([3H])c([3H])c2c(N([3H])C([3H])(C([3H])([3H])[3H])C([3H])([3H])C([3H])([3H])C([3H])([3H])N(C([3H])([3H])C([3H])([3H])[3H])C([3H])([3H])C([3H])([3H])[3H])c1[3H] (stereo unspecified) [[3H]-CHLOROQUINE]
IC50 (Heme [1]): 5.74 µM
